# The source made the active and inactive calls. The rule behind the calls is not given here.
# Columns and labels:
# Leishmania donovani [1] = test: Antileishmanial activity against log phase of Leishmania donovani MHOM/IN/80/Dd8 promastigotes assessed as reduction in cell viability at 50 uM incubated for 72 hrs by MTT assay; assay type: functional
# Procedure, shortened: (§1)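 Log-phase luciferase-transfected L. donovani Dd8 promastigotes (M199 + 10% FBS, 24 °C) treated with compounds at 25 and 50 µM in DMSO, with 0.1% DMSO vehicle control. After 72 h, MTT added 4 h. Formazan dissolved in DMSO, read at 570 nm. Percent inhibition reported as mean ± SD of at least three independent experiments in replicate.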
# Leishmania donovani [2] = test: Antileishmanial activity against log phase of Leishmania donovani MHOM/IN/80/Dd8 promastigotes assessed as reduction in cell viability at 25 uM incubated for 72 hrs by MTT assay; assay type: functional; procedure, shortened: as §1
# Leishmania donovani [3] = test: Antileishmanial activity against amastigote stage of Leishmania donovani MHOM/IN/80/Dd8 harboring luciferase gene infected in mouse J774 cells assessed as parasite growth inhibition at 50 uM incubated for 72 hrs by Steady-Glo reagent based luciferase assay; assay type: functional; details: for inhibition at 50 µM: MHOM/IN/80/Dd8, J774
# Procedure, shortened: (§2)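 J774 murine macrophages, 4 × 10⁴ cells/well in RPMI with 10% FBS for 24 h, are infected for 24 h at 37 °C, 5% CO₂ with stationary-phase luciferase-transfected L. donovani Dd8 promastigotes at a 1:8 macrophage:parasite ratio. Compounds are dissolved in DMSO. Luminescence is read after Steady-Glo is added in PBS. IC₅₀ is taken from a four-parameter Hill nonlinear regression. Miltefosine is the reference.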
# Leishmania donovani [4] = test: Antileishmanial activity against amastigote stage of Leishmania donovani MHOM/IN/80/Dd8 harboring luciferase gene infected in mouse J774 cells assessed as parasite growth inhibition at 25 uM incubated for 72 hrs by Steady-Glo reagent based luciferase assay; assay type: functional; details: for inhibition at 25 µM: MHOM/IN/80/Dd8, J774; procedure, shortened: as §2
# Leishmania donovani [5] = test: Antileishmanial activity against amastigote stage of Leishmania donovani MHOM/IN/80/Dd8 harboring luciferase gene infected in mouse J774 cells assessed as parasite growth inhibition incubated for 72 hrs by Steady-Glo reagent based luciferase assay; assay type: functional, organism-based; details: MHOM/IN/80/Dd8, J774, 72 h; procedure, shortened: as §2
# [6] = Cytotoxicity against mouse J774 cells assessed as reduction in cell viability incubated for 72 hrs by MTT assay; assay type: cell-based
# Procedure, shortened: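 J774 macrophages seeded at 1 × 10^5 cells/well overnight, then exposed to graded concentrations (7.81–500 µM) for 72 h at 37 °C, 5% CO2. MTT (5 mg/mL) added for 2 h, formazan solubilized in DMSO and read at 570 nm. CC50 taken as 50% viability loss relative to untreated cells.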
# Leishmania donovani [7] = test: Antileishmanial activity against log phase of Leishmania donovani MHOM/IN/80/Dd8 promastigotes assessed as reduction in cell viability by MTT assay; assay type: functional, organism-based; details: time 12-72 hrs, TDE = time-dependent effect
# Leishmania donovani [8] = test: Antileishmanial activity against Leishmania donovani MHOM/IN/80/Dd8 infected in BALB/c mouse assessed as reduction in intracellular amastigote burden in spleen at 50 mg/kg, ip for 5 days and measured at 1 week post-treatment by Giemsa staining based assay relative to control; assay type: functional; details: time 12.0 day
# Procedure, shortened: (§3)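 Female BALB/c mice (20–25 g), 5/group, infected iv with 2 × 10^7 stationary-phase L. donovani promastigotes. Infection confirmed at 2 wk, then 50 mg/kg ip daily for 5 consecutive days. Vehicle was 5% DMSO. Sacrificed day 7 post-treatment. Giemsa-stained liver/spleen impression smears counted as amastigotes/1000 nucleated cells, expressed as LDU (amastigotes per nucleated cell × organ weight in mg), compared with untreated infected controls.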
# Leishmania donovani [9] = test: Antileishmanial activity against Leishmania donovani MHOM/IN/80/Dd8 infected in BALB/c mouse assessed as reduction in intracellular amastigote burden in liver at 50 mg/kg, ip for 5 days and measured at 1 week post-treatment by Giemsa staining based assay relative to control; assay type: functional; details: time 12.0 day; procedure, shortened: as §3
# Leishmania donovani [10] = test: Antileishmanial activity against amastigote stage of Leishmania donovani MHOM/IN/80/Dd8 harboring luciferase gene infected in mouse J774 cells assessed as parasite killing incubated for 72 hrs by Steady-Glo reagent based luciferase assay; assay type: functional, organism-based; details: dose 3.12-50 µM; procedure, shortened: as §2
# Leishmania donovani [11] = test: Antileishmanial activity against amastigote stage of Leishmania donovani MHOM/IN/80/Dd8 harboring luciferase gene infected in mouse J774 cells assessed as parasite growth inhibition by Giemsa staining based analysis; assay type: functional, organism-based; details: time 12-72 hrs, TDE = time-dependent effect
# Procedure, shortened: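 J774 macrophages are infected for 24 h with stationary-phase luciferase-transfected Dd8 promastigotes at a 1:8 ratio in chamber slides. After compound treatment, cells are fixed and Giemsa-stained, and intracellular amastigotes are counted by microscopy.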
# Leishmania donovani [12] = test: Antileishmanial activity against amastigote stage of Leishmania donovani MHOM/IN/80/Dd8 harboring luciferase gene infected in mouse J774 cells assessed as parasite killing at 50 to 100 uM incubated for 72 hrs by Steady-Glo reagent based luciferase assay; assay type: functional; details: dose 50-100 µM; procedure, shortened: as §2
# Leishmania donovani [13] = test: Induction of mitochondrial membrane potential dysfunction in Leishmania donovani MHOM/IN/80/Dd8 promastigotes assessed as cells with mitochondrial depolarization at 50 uM incubated for 72 hrs by JC1 staining based flow cytometry (reference value: 3.63%); assay type: functional
# Leishmania donovani [14] = test: Antileishmanial activity against Leishmania donovani MHOM/IN/80/Dd8 infected in BALB/c mouse assessed as reduction in organ intracellular amastigote burden at 25 mg/kg, po for 5 days and measured at 1 week post-treatment by Giemsa staining based assay relative to control; assay type: functional; details: MHOM/IN/80/Dd8, po, 288 h, time 12 day
# Procedure, shortened: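 Female BALB/c mice (20–25 g), 5/group, infected iv with 2 × 10^7 stationary-phase L. donovani promastigotes. Reference drug given orally at 25 mg/kg daily for 5 consecutive days. Sacrificed day 7 post-treatment. Liver and spleen impression smears fixed in methanol, stained with 30% Giemsa for 2 h. Amastigotes/1000 nucleated cells counted and expressed as LDU.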
# Splenocyte [15] = test: Immunomodulatory activity in BALB/c mouse infected with Leishmania donovani amastigotes assessed as increase in IFN-gamma level in splenocytes supernatants at 25 mg/kg, po for 5 days; assay type: functional, organism-based; details: time 5.0 day
# Splenocyte [16] = test: Immunomodulatory activity in BALB/c mouse infected with Leishmania donovani amastigotes assessed as increase in IL-12 level in splenocytes supernatants at 25 mg/kg, po for 5 days; assay type: functional, organism-based; details: time 5.0 day
# Splenocyte [17] = test: Immunomodulatory activity in BALB/c mouse infected with Leishmania donovani amastigotes assessed as decrease in IL-10 level in splenocytes supernatants at 25 mg/kg, po for 5 days; assay type: functional, organism-based; details: time 5.0 day
# Splenocyte [18] = test: Immunomodulatory activity in BALB/c mouse infected with Leishmania donovani amastigotes assessed as decrease in TGF-beta level in splenocytes supernatants at 25 mg/kg, po for 5 days; assay type: functional, organism-based; details: time 5.0 day
# Leishmania = test: Antileishmanial activity against Leishmania; assay type: functional, organism-based
# Procedure, shortened: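 Antiamastigote assay: J774 murine macrophages in RPMI + 10% FBS, infected 24 h at 37 °C, 5% CO2 with stationary-phase luciferase-transfected L. donovani Dd8 promastigotes (1:8 macrophage:parasite). Infectivity confirmed by Giemsa staining on parallel slides. Compounds then added and incubated 72 h. Read-out by luciferase luminescence. IC50 from four-parameter Hill nonlinear regression of the dose-response.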
# Leishmania donovani [19] = test: Antileishmanial activity against Leishmania donovani promastigotes assessed as parasite growth inhibition incubated for 72 hrs by Alamar Blue assay; assay type: functional, organism-based
SMILES,inhibition at 50 µM (Leishmania donovani [1]),inhibition at 25 µM (Leishmania donovani [2]),inhibition at 50 µM (Leishmania donovani [3]),inhibition at 25 µM (Leishmania donovani [4]),also measured
COc1ccc(-c2cc(N3CCN(c4ccccc4Cl)CC3)c(C#N)c(=O)o2)cc1,69.2%,60.3%,62.5%,51%,
COc1ccc(-c2cc(N3CCN(c4ccccc4O)CC3)c(C#N)c(=O)o2)cc1,86.3%,78.3%,84.4%,51.8%,IC50 (Leishmania donovani [5]): 13 µM
N#Cc1c(N2CCN(c3ccccc3O)CC2)cc(-c2cccs2)oc1=O,90.2%,81.3%,89.3%,84.7%,CC50 at 72 h [6]: 311 µM; Activity (Leishmania donovani [7]): Tde; Activity (Leishmania donovani [8]): Active; Activity (Leishmania donovani [9]): Active; Activity (Leishmania donovani [10]): Dose-Dependent Effect; Activity (Leishmania donovani [11]): Tde; Activity (Leishmania donovani [12]): >89%; IC50 (Leishmania donovani [5]): 15.3 µM
N#Cc1c(N2CCN(c3ccccc3O)CC2)cc(-c2ccc(Br)cc2)c2c1CCSC2,33.3%,,83.3%,71%,inhibition (Leishmania donovani [2]): inactive
N#Cc1c(N2CCN(c3ccccc3O)CC2)cc(-c2ccc(Br)s2)oc1=O,88.1%,52.1%,85.1%,74.8%,IC50 (Leishmania donovani [5]): 13 µM
N#Cc1c(N2CCN(c3ccccc3Cl)CC2)cc(-c2ccccc2)oc1=O,72.9%,46.9%,73.7%,49.2%,
COc1ccccc1N1CCN(c2cc(-c3ccc(Br)cc3)oc(=O)c2C#N)CC1,61.2%,56.6%,58.3%,43.3%,
N#Cc1c(N2CCN(c3cccc(Cl)c3)CC2)cc(-c2ccccc2)oc1=O,57.3%,44%,72.1%,47.4%,
N#CC(C#N)=NNc1cccc(Cl)c1 [CARBONYL CYANIDE M-CHLOROPHENYLHYDRAZONE],,,,,Activity (Leishmania donovani [13]): 95.6%
N#Cc1c(N2CCN(c3ccccc3Cl)CC2)cc(-c2ccc(Cl)cc2)oc1=O,58.3%,55.2%,71%,73.1%,
N#Cc1c(N2CCN(c3ccccc3O)CC2)cc(-c2ccccc2)c2c1CSC2,87.8%,82.1%,,,inhibition (Leishmania donovani [3]): inactive; inhibition (Leishmania donovani [4]): inactive
N#Cc1c(N2CCN(c3ccccc3O)CC2)cc(-c2cccs2)c2c1CCSC2,,,72.6%,65%,inhibition (Leishmania donovani [1]): inactive; inhibition (Leishmania donovani [2]): inactive
N#Cc1c(N2CCN(c3ccccc3O)CC2)cc(-c2ccc(Br)cc2)oc1=O,,,35.1%,14.5%,inhibition (Leishmania donovani [1]): inactive; inhibition (Leishmania donovani [2]): inactive
CCCCCCCCCCCCCCCCOP(=O)([O-])OCC[N+](C)(C)C [MILTEFOSINE],99.7%,99.4%,95.3%,91.2%,IC50 (Leishmania donovani [5]): 12.8 µM; inhibition in vivo at 25 mg/kg (Leishmania donovani [14]): > 97%; Activity (Splenocyte [15]): Active; Activity (Splenocyte [16]): Active; Activity (Splenocyte [17]): Active; Activity (Splenocyte [18]): Active
N#Cc1c(N2CCN(c3ccccc3O)CC2)cc(-c2cccc3ccccc23)oc1=O,78.6%,77.3%,80.8%,71.4%,IC50 (Leishmania donovani [5]): 13 µM
Cc1ccc(-c2cc(N3CCN(c4ccccc4O)CC3)c(C#N)c(=O)o2)cc1,72.8%,54.7%,83.2%,77.3%,IC50 (Leishmania donovani [5]): 13 µM
N#Cc1c(N2CCN(c3ccccc3O)CC2)cc(-c2ccc(Cl)cc2)oc1=O,25%,,,,inhibition (Leishmania donovani [2]): inactive; inhibition (Leishmania donovani [3]): inactive; inhibition (Leishmania donovani [4]): inactive
N#Cc1c(N2CCN(c3ccccc3O)CC2)cc(-c2cccs2)c2c1CSC2,4.8%,,79.3%,60.1%,inhibition (Leishmania donovani [2]): inactive
N#Cc1c2c(c3c(c1N1CCN(c4ccccc4O)CC1)Cc1ccccc1-3)CSC2,,,57.3%,45.5%,inhibition (Leishmania donovani [1]): inactive; inhibition (Leishmania donovani [2]): inactive
CCn1nc2cc(N/C(C)=C3/C(=O)C=C(C)OC3=O)ccc2c1Cl,,,,,IC50 (Leishmania): 2.48 µM
N#Cc1c(N2CCN(c3ccccc3O)CC2)c2c(oc1=O)-c1ccccc1CC2,81.3%,35.9%,64.8%,37.8%,
c1ccc2[nH]c(-c3ccc(N4CCN(c5ccc(-c6nc7ccccc7[nH]6)cc5)CC4)cc3)nc2c1,,,,,IC50 (Leishmania donovani [19]): 0.41 µM
N#Cc1c(N2CCN(c3ccccc3Cl)CC2)cc(-c2ccc(Br)cc2)oc1=O,66.5%,57.9%,68.5%,60.5%,
COc1ccccc1N1CCN(c2cc(-c3cccs3)oc(=O)c2C#N)CC1,62.2%,48.1%,71.2%,52.2%,
N#Cc1c(N2CCN(c3ccccc3O)CC2)c2c(oc1=O)-c1ccccc1C2,82.2%,14.2%,60%,37.8%,

# Reference: ChEMBL document CHEMBL4837217, “Design, synthesis, in vitro and in vivo biological evaluation of pyranone-piperazine analogs as potent antileishmanial agents” (Eur J Med Chem, 2021)
